The results in this text go back to ChEMBL document CHEMBL1124262, “Cardiotonic agents. Synthesis and inotropic activity of a series of isoquinolin-3-ol derivatives” (J Med Chem, 1988).

One experiment addresses Phosphodiesterase 3 (Homo sapiens, UniProt Q14432+Q13370). Description: Inhibition of phosphodiesterase fraction III in anesthetized open chest dogs. The class given is functional, Canis lupus familiaris. As to conditions: target entry is the homologue from another species. The essentials:
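Enzyme is dog heart PDE-III, the third DEAE-cellulose fraction eluted at 800 mM sodium acetate. Compounds are tested at 0.01–1000 μM with 0.25 μM cAMP containing [³H]cAMP, in 0.05 M Tris-HCl pH 7.4 with 5 mM MgCl2. The reaction is stopped by heat, then snake venom converts product to adenosine. [³H]adenosine is counted by scintillation after Dowex separation. IC50 comes from ≥2 determinations, each in duplicate.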

Experiment [1] concerns Canis familiaris. Description: Change in left ventricular pressure of anaesthetized, open chest dogs following 0.875 mg/kg i.v. administration. Format: functional, Canis lupus familiaris, Heart left ventricle. As to conditions: route intravenous. The gist of the method: (§1)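 Anesthetized open-chest dogs, one drug per animal. Compound is in DMF diluted to 10% in saline, or given as the HCl salt in saline. It is infused into the femoral vein by pump at 0.58-2.2 mL/min in 3-4 stepwise cumulative doses, each over 5 min after the prior peak. Readings are CF by right-ventricle strain gauge, dP/dtmax by Millar LV catheter, HR by cardiotachometer and MAP from femoral artery, as % change from predrug control.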

Experiment [2] deals with Canis familiaris. Description: Percent change in mean arterial blood pressure (MAP) in anesthetized open chest dogs iv administration at 0.875 mg/kg. Format: functional, Canis lupus familiaris. The essentials: as §1
Experiment [3] concerns Canis familiaris. Description: 50% increase in contractile force in one to three anesthetized dogs administered intravenously. As to conditions: Canis lupus familiaris, iv. The class given is functional. The essentials: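 Anesthetized dogs (one to three). Compound is infused iv in three to four stepwise increasing doses, each over 5 min once the previous effect has peaked. Contractile force is recorded with a Walton Brodie strain gauge on the right ventricle. The dose (μg/kg) giving a 50% rise over control CF is read from the dose-response curve, graphically (n < 3) or by linear regression (n ≥ 3).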

The subject of experiment [4] is Canis familiaris. The experiment is described as follows: Percent change in heart rate (HR) in anesthetized open chest dogs after a iv dose of 0.875 mg/kg. The class given is functional, Canis lupus familiaris. The essentials: as §1
Experiment [5] relates to Canis familiaris. Description: Change in heart contractile force of anaesthetized, open chest dogs following 0.875 mg/kg i.v. administration. The class given is functional, Canis lupus familiaris. As to conditions: route intravenous. The gist of the method: as §1
Experiment [6] has as its system Canis familiaris. The experiment is described as follows: Percent change in mean arterial blood pressure (MAP) in anesthetized open chest dogs iv administration at 10 mg/kg. Format: functional, Canis lupus familiaris. The essentials: as §1
The subject of experiment [7] is Canis familiaris. Description: Percent change in heart rate (HR) in anesthetized open chest dogs after a iv dose of 10 mg/kg. The class given is functional, Canis lupus familiaris. The essentials: as §1
Experiment [8] deals with Canis familiaris. Description: Percent change in mean arterial blood pressure (MAP) in anesthetized open chest dogs iv administration at 0.8750 mg/kg. As to conditions: dose 0.875 mg/kg. The class given is functional, Canis lupus familiaris. The essentials:
as §1

For experiment [9], the system named is Canis familiaris. The experiment is described as follows: Percent increase in contractile force (CF) in anesthetized open-chest dogs id administration of 10 mg/kg. As to conditions: route intraduodenal. Format: functional, Canis lupus familiaris. The gist of the method:
(§2)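 Anesthetized open-chest dogs. A 10-mL bolus is injected into the duodenum through a catheter placed 2 cm distal to the pylorus. Contractile force is measured with a Walton Brodie strain gauge sutured to the right ventricle, at a baseline tension of 100 g, and monitored continuously. Results are given as % increase from predrug control against cumulative dose.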

Experiment [10] relates to Canis familiaris. The experiment is described as follows: Change in heart rate of anaesthetized, open chest dogs following 0.875 mg/kg i.v. administration. The class given is functional, Canis lupus familiaris. The following applies: route intravenous. The gist of the method:
as §1

For experiment [11], the system named is Canis familiaris. Description: Percent change in left ventricular pressure (dP/dtmax) in anesthetized dog after iv administration at 10 mg/kg. The class given is functional, Canis lupus familiaris, Heart left ventricle. The gist of the method: as §1
In experiment [12] the test system is Canis familiaris. Description: Percent change in mean arterial blood pressure (MAP) in anesthetized open chest dogs iv administration at 0.9250 mg/kg. The class given is functional, Canis lupus familiaris. As to conditions: dose 0.925 mg/kg. The essentials: as §1
The subject of experiment [13] is Canis familiaris. Description: Percent change in left ventricular pressure (dP/dtmax) in anesthetized dog after iv administration at 0.925 mg/kg. The class given is functional, Canis lupus familiaris, Heart left ventricle. The gist of the method:
as §1

The test system of experiment [14] is Canis familiaris. Description: Percent increase in contractile force (CF) in anesthetized open-chest dogs iv administration of 0.925 mg/kg. Format: functional, Canis lupus familiaris. The gist of the method: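 Anesthetized open-chest dogs. After a right thoracotomy, contractile force was recorded by a Walton Brodie strain gauge sutured to the right ventricle at 100 g baseline tension. Compound was given iv by infusion pump into a femoral vein, one drug per animal, in three to four stepwise increasing doses. Each dose ran over 5 min, starting once the previous dose's effect peaked. Values are % increase over predrug control vs cumulative mg/kg dose.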

Experiment [15] deals with Canis familiaris. The experiment is described as follows: Percent change in heart rate (HR) in anesthetized open chest dogs after a iv dose of 0.925 mg/kg. The class given is functional, Canis lupus familiaris. The gist of the method:
as §1

Experiment [16] deals with Canis familiaris. Description: Percent change in mean arterial blood pressure (MAP) in anesthetized open chest dogs iv administration at 1 mg/kg. Format: functional, Canis lupus familiaris. The gist of the method:
as §1

Experiment [17] deals with Canis familiaris. The experiment is described as follows: Percent change in heart rate (HR) in anesthetized open chest dogs after a iv dose of 1 mg/kg. The class given is functional, Canis lupus familiaris. The gist of the method:
as §1

For experiment [18], the system named is Canis familiaris. The experiment is described as follows: Contractile force in anesthetized open chest dogs id administration 1.00 mg/kg. Format: functional, Canis lupus familiaris. The following applies: route intraduodenal. The gist of the method: as §2
Experiment [19] relates to Canis familiaris. Description: Percent increase in left ventricular pressure (dP/dtmax) of anesthetized dog after id administration at 1 mg/kg. Format: functional, Canis lupus familiaris, Heart left ventricle. The following applies: route intraduodenal. The essentials:
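Anesthetized open-chest dogs. Left ventricular pressure was measured by Millar catheter and dP/dtmax derived. Compound was given as a 10-mL bolus into the duodenum through a catheter placed 2 cm distal to the pylorus via flank incision. Dissolved in DMF diluted to 10% in saline, or as HCl salt in saline. Response is % change over predrug control, monitored continuously.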

In experiment [20] the test system is Canis familiaris. The experiment is described as follows: Percent change in heart rate (HR) in anesthetized open chest dogs after a iv dose of 0.025 mg/kg. Format: functional, Canis lupus familiaris. The gist of the method: as §1
The subject of experiment [21] is Canis familiaris. The experiment is described as follows: Contractile force in anesthetized open chest dogs id administration at 1.00 mg/kg. Format: functional, Canis lupus familiaris. As to conditions: route intraduodenal. The gist of the method:
as §2

The test system of experiment [22] is Canis familiaris. Description: Percent change in left ventricular pressure (dP/dtmax) in anesthetized dog after iv administration at 0.025 mg/kg. Format: functional, Canis lupus familiaris, Heart left ventricle. The essentials: as §1
The test system of experiment [23] is Canis familiaris. The experiment is described as follows: Percent change in mean arterial blood pressure (MAP) in anesthetized open chest dogs iv administration at 0.025 mg/kg. Format: functional, Canis lupus familiaris. The gist of the method:
as §1

Experiment [24] concerns Canis familiaris. The experiment is described as follows: Percent increase in contractile force (CF) in anesthetized open-chest dogs iv administration of 0.025 mg/kg. Format: functional, Canis lupus familiaris. The essentials: as §1

SMILES strings stand for the structures.

In turn, `COc1cc(OC)c2c(C)nc(O)cc2c1` showed a half-inhibitory concentration (IC50) against Phosphodiesterase 3 of 80 µM. For the same compound, the Increase in the experiment with Canis familiaris [1] amounted to 62%; in the experiment with Canis familiaris [5] it was 91%. The results for the Change with Canis familiaris [2] and in the experiment on Canis familiaris [4] were -18% and 13%, respectively. This compound gave a 50% effective dose (ED50) in the experiment on Canis familiaris [3] of 0.375 mg/kg.

`COC(=O)CCc1c(O)nc(C)c2cc(OC)c(OC)cc12` gave an IC50 against Phosphodiesterase 3 of 35 µM. Also, the Increase in the experiment on Canis familiaris [1] is listed as 78%; in the experiment on Canis familiaris [9], 105%; with Canis familiaris [5], 140%; in the experiment with Canis familiaris [11] it was 52%. For the same compound, the Change in the experiment with Canis familiaris [6] was -11%; in the experiment with Canis familiaris [7], 12%; in the experiment with Canis familiaris [8], -12%; in the experiment on Canis familiaris [10] it was 34%. The compound further yielded an ED50 with Canis familiaris [3] of 0.165 mg/kg.

Regarding `COc1ccc2c(C)nc(O)cc2c1`, the IC50 against Phosphodiesterase 3 was determined as 160 µM. Besides, the results for the Change in the experiment on Canis familiaris [12] and with Canis familiaris [15] were 0% and 8%, respectively. Also, the Increase is 56% in the experiment with Canis familiaris [13] and 65% in the experiment on Canis familiaris [14]. It took a dose of 0.6 mg/kg to reach the 50% effect level with Canis familiaris [3] (ED50).

As to `CCCc1c(O)nc(C)c2cc(OC)c(OC)cc12`, the Change was found to be 3% with Canis familiaris [16], 4% in the experiment with Canis familiaris [8], 5% with Canis familiaris [17] and 22% in the experiment on Canis familiaris [10]. The same compound came in with a half-maximal inhibitory concentration (IC50) at Phosphodiesterase 3 of 5 µM. For the same compound, the Increase in the experiment with Canis familiaris [1] turned out to be 55%; in the experiment on Canis familiaris [18], 20%; in the experiment with Canis familiaris [5], 108%; with Canis familiaris [19] it was 20%. In addition, in the experiment with Canis familiaris [3], the ED50 was determined as 0.125 mg/kg.

For the compound `CCc1c(O)nc(C)c2cc(OC)c(OC)cc12`, the Change in the experiment with Canis familiaris [16] is -22%; with Canis familiaris [20], 13%; in the experiment with Canis familiaris [23], -12%; in the experiment with Canis familiaris [17] it was 22%. At Phosphodiesterase 3, this compound returned an IC50 of 2 µM. Moreover, the Increase turned out to be 132% in the experiment with Canis familiaris [21], 98% in the experiment on Canis familiaris [22], 143% with Canis familiaris [24] and 92% in the experiment with Canis familiaris [19]. For the same compound, in the experiment on Canis familiaris [3], the 50% effect level (ED50) was put at a dose of 0.012 mg/kg.

The IC50 is the midpoint of a concentration-inhibition curve. The term ED50 denotes the midpoint of the dose-response relation. Low readings indicate greater potency, high ones weaker potency.
